Data as given in ChEMBL document CHEMBL1126856, “Azulenic retinoids: novel nonbenzenoid aromatic retinoids with anticancer activity” (1993).
Several values for one entry are separate records, joined by “and”; a condition that tells them apart may be missing. Identical values can stand only once.

Experiments:
Type in all cases: functional, Mus musculus
C3H 10T1/2 [1] = test: Toxicity against C3H10T1/2 cell line of murine embryo fibroblasts at 10e-10 M
In short: (§1)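 C3H10T1/2 cells plated at clonal density and exposed to retinoid in acetone (0.5%) for 7 days. Plating efficiency was normalized to the MCA-treated (1 day) control plating efficiency.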

C3H 10T1/2 [2] = test: Tested for anticancer activity by measuring the number of communicating cells using gap junctional communication assay at 10e-6 M (P>0.01)
C3H 10T1/2 [3] = test: Tested for inhibition of neoplastic transformation by measuring the transformed foci per dish at 10e-10 M
In short: (§2)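 C3H10T1/2 cells given 3-MCA (3 μg/mL) for 24 h, then 7 days later continuous retinoid in acetone (final 0.5%), renewed at each weekly medium change, for 4 weeks. Cultures were fixed, stained and scored for type II and III transformed foci; result as foci/dish and % of MCA-treated control. 12 dishes per group.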

C3H 10T1/2 [4] = test: Tested for toxicity against C3H10T1/2 cell line of murine embryo fibroblasts at 10e-6 M; in short: as §1
C3H 10T1/2 [5] = test: Inhibition of neoplastic transformation was measured by measuring the transformed foci per dish at 10e-6 M; in short: as §2
C3H 10T1/2 [6] = test: Inhibition of neoplastic transformation at a concentration of 10e-6 M; in short: as §2
C3H 10T1/2 [7] = test: Tested for toxicity against C3H10T1/2 cell line of murine embryo fibroblasts at 10e-8 M; in short: as §1
C3H 10T1/2 [8] = test: Inhibition of neoplastic transformation at a concentration of 10e-8 M; parameters: scale not given: the % may be the effect or the level left; in short: as §2
C3H 10T1/2 [9] = test: The compound was tested for inhibition of neoplastic transformation, at a concentration of 10e-10 M; parameters: scale not given: the % may be the effect or the level left; in short: as §2
C3H 10T1/2 [10] = test: Tested for inhibition of neoplastic transformation by measuring the transformed foci per dish at 10e-8 M; in short: as §2
C3H 10T1/2 [11] = test: Tested for anticancer activity by measuring the number of communicating cells using gap junctional communication assay at 10e-6 M
C3H 10T1/2 [12] = test: Tested for inhibition of neoplastic transformation by measuring the transformed foci per dish at 10*e-8 M; in short: as §2
C3H 10T1/2 [13] = test: Tested for inhibition of neoplastic transformation by measuring the transformed foci per dish at 10*e-10 M; in short: as §2
C3H 10T1/2 [14] = test: Inhibition of Neoplastic transformation at a concentration of 10*e-8 M; parameters: scale not given: the % may be the effect or the level left; in short: as §2
C3H 10T1/2 [15] = test: The compound was tested for inhibition of Neoplastic transformation, at a concentration of 10*e-10 M; parameters: scale not given: the % may be the effect or the level left; in short: as §2
C3H 10T1/2 [16] = test: Inhibition of Neoplastic transformation at a concentration of 10*e-6 M; parameters: scale not given: the % may be the effect or the level left; in short: as §2
C3H 10T1/2 [17] = test: Tested for toxicity against C3H10T1/2 cell line of murine embryo fibroblasts at 10 e-6 M; in short: as §1
C3H 10T1/2 [18] = test: Tested for toxicity against C3H10T1/2 cell line of murine embryo fibroblasts at 10*e-8 M; in short: as §1
C3H 10T1/2 [19] = test: Toxicity against C3H10T1/2 cell line of murine embryo fibroblasts at 10*e-10 M; in short: as §1
C3H 10T1/2 [20] = test: Tested for anticancer activity by measuring the number of communicating cells using gap junctional communication assay at 10*e-6 M (P>0.001)
C3H 10T1/2 [21] = test: Inhibition of neoplastic transformation was measured by measuring the transformed foci per dish at 10 e-6 M; in short: as §2
C3H 10T1/2 [22] = test: Tested for anticancer activity by measuring the number of communicating cells using gap junctional communication assay at 10e-6 M (P>0.001)
C3H 10T1/2 [23] = test: Tested for anticancer activity by measuring the number of communicating cells using gap junctional communication assay at 10e-6 M (P>0.05)
C3H 10T1/2 [24] = test: The compound was tested for inhibition of Neoplastic transformation, at a concentration of 10e-10 M; parameters: scale not given: the % may be the effect or the level left; in short: as §2

CC(/C=C/C=C/c1ccc2cccccc1-2)=C(/F)C(=O)O
Control (C3H 10T1/2 [1]): 113% | Communicating cells (C3H 10T1/2 [2]): 8.8 | Foci/dish (C3H 10T1/2 [3]): 0.58 | Control (C3H 10T1/2 [4]): 78% | Foci/dish (C3H 10T1/2 [5]): 0.08 | Transformed foci, % of MCA-treated control (C3H 10T1/2 [6]): 12% | Control (C3H 10T1/2 [7]): 120% | Control (C3H 10T1/2 [8]): 12% | Control (C3H 10T1/2 [9]): 88% | Foci/dish (C3H 10T1/2 [10]): 0.08

CC(/C=C/C=C/c1cc(C)c2cc(C(C)C)ccc(C)c1-2)=C\C=O
Control (C3H 10T1/2 [1]): 115% | Foci/dish (C3H 10T1/2 [3]): 1.16 | Control (C3H 10T1/2 [4]): 125% | Foci/dish (C3H 10T1/2 [5]): 1.25 | Transformed foci, % of MCA-treated control (C3H 10T1/2 [6]): 119% | Control (C3H 10T1/2 [7]): 129% | Communicating cells (C3H 10T1/2 [11]): 5.7 | Control (C3H 10T1/2 [8]): 95% | Control (C3H 10T1/2 [9]): 110% | Foci/dish (C3H 10T1/2 [10]): 1

Cc1cc(/C=C/C=C/c2ccc(C(=O)O)cc2)c2c(C)ccc(C(C)C)cc1-2
Control (C3H 10T1/2 [1]): 89% | Foci/dish (C3H 10T1/2 [3]): 0.33 | Control (C3H 10T1/2 [4]): 98% | Foci/dish (C3H 10T1/2 [5]): 0.5 | Transformed foci, % of MCA-treated control (C3H 10T1/2 [6]): 75% | Control (C3H 10T1/2 [7]): 94% | Communicating cells (C3H 10T1/2 [11]): 2.9 | Control (C3H 10T1/2 [8]): 50% | Control (C3H 10T1/2 [9]): 50% | Foci/dish (C3H 10T1/2 [10]): 0.33

CC(/C=C/C=C/c1cc(C)c2cc(C(C)C)ccc(C)c1-2)=C\C(=O)O
Foci/dish (C3H 10T1/2 [12]): 1.27 | Foci/dish (C3H 10T1/2 [13]): 1.08 | Control (C3H 10T1/2 [14]): 120% | Control (C3H 10T1/2 [15]): 103% | Control (C3H 10T1/2 [16]): 76% | Control (C3H 10T1/2 [17]): 89.1% | Control (C3H 10T1/2 [18]): 120% | Control (C3H 10T1/2 [19]): 116% | Communicating cells (C3H 10T1/2 [20]): 9.1 | Foci/dish (C3H 10T1/2 [21]): 0.8

Cc1cc(/C=C/c2ccc(CO)cc2)c2c(C)ccc(C(C)C)cc1-2
Control (C3H 10T1/2 [1]): 129% | Foci/dish (C3H 10T1/2 [3]): 1 | Control (C3H 10T1/2 [4]): 84% | Foci/dish (C3H 10T1/2 [5]): 1.09 | Transformed foci, % of MCA-treated control (C3H 10T1/2 [6]): 104% | Control (C3H 10T1/2 [7]): 138% | Communicating cells (C3H 10T1/2 [11]): 4.9 | Control (C3H 10T1/2 [8]): 110% | Control (C3H 10T1/2 [9]): 95% | Foci/dish (C3H 10T1/2 [10]): 1.16

Cc1cc(/C=C/c2ccc(C=O)cc2)c2c(C)ccc(C(C)C)cc1-2
Control (C3H 10T1/2 [1]): 142% | Communicating cells (C3H 10T1/2 [2]): 8.7 | Foci/dish (C3H 10T1/2 [3]): 1.5 | Control (C3H 10T1/2 [4]): 58% | Foci/dish (C3H 10T1/2 [5]): 0.91 | Transformed foci, % of MCA-treated control (C3H 10T1/2 [6]): 87% | Control (C3H 10T1/2 [7]): 174% | Control (C3H 10T1/2 [8]): 166% | Control (C3H 10T1/2 [9]): 143% | Foci/dish (C3H 10T1/2 [10]): 1.75

CC(/C=C/c1cc(C)c2cc(C(C)C)ccc(C)c1-2)=C\C=C\C(C)=C\C(=O)O
Control (C3H 10T1/2 [1]): 94% | Foci/dish (C3H 10T1/2 [3]): 0.4 | Control (C3H 10T1/2 [4]): 178% | Foci/dish (C3H 10T1/2 [5]): 0.5 | Transformed foci, % of MCA-treated control (C3H 10T1/2 [6]): 75% | Control (C3H 10T1/2 [7]): 151% | Communicating cells (C3H 10T1/2 [11]): 1.55 | Control (C3H 10T1/2 [8]): 61% | Control (C3H 10T1/2 [9]): 61% | Foci/dish (C3H 10T1/2 [10]): 0.4

Cc1ccc2c(/C=C/c3ccc(C(=O)O)cc3)ccc(C(C)C)cc1-2
Control (C3H 10T1/2 [1]): 75% | Communicating cells (C3H 10T1/2 [22]): 9.5 | Foci/dish (C3H 10T1/2 [3]): 0.16 | Control (C3H 10T1/2 [4]): 66% | Foci/dish (C3H 10T1/2 [5]): 0 | Transformed foci, % of MCA-treated control (C3H 10T1/2 [6]): 0% | Control (C3H 10T1/2 [7]): 75% | Control (C3H 10T1/2 [8]): 24% | Control (C3H 10T1/2 [9]): 24% | Foci/dish (C3H 10T1/2 [10]): 0.16

CC(/C=C/C=C/c1cc(C)c2cc(C(C)C)ccc(C)c1-2)=C\CO
Control (C3H 10T1/2 [1]): 125% | Foci/dish (C3H 10T1/2 [3]): 1.5 | Control (C3H 10T1/2 [4]): 89% | Foci/dish (C3H 10T1/2 [5]): 1.18 | Transformed foci, % of MCA-treated control (C3H 10T1/2 [6]): 112% | Control (C3H 10T1/2 [7]): 120% | Communicating cells (C3H 10T1/2 [23]): 8.8 | Control (C3H 10T1/2 [8]): 142% | Control (C3H 10T1/2 [9]): 142% | Foci/dish (C3H 10T1/2 [10]): 1.5

Cc1cc(/C=C/c2ccc(C(=O)O)cc2)c2c(C)ccc(C(C)C)cc1-2
Control (C3H 10T1/2 [1]): 119% | Communicating cells (C3H 10T1/2 [22]): 18.3 | Foci/dish (C3H 10T1/2 [3]): 1.54 | Control (C3H 10T1/2 [4]): 67% | Foci/dish (C3H 10T1/2 [5]): 0 | Transformed foci, % of MCA-treated control (C3H 10T1/2 [6]): 0% | Control (C3H 10T1/2 [7]): 94% | Control (C3H 10T1/2 [8]): 40% | Control (C3H 10T1/2 [9]): 146% | Foci/dish (C3H 10T1/2 [10]): 0.42

Cc1ccc(C(C)C)cc2c(C)c(/C=C/c3ccc(C(=O)O)cc3)cc1-2
Control (C3H 10T1/2 [1]): 96% | Communicating cells (C3H 10T1/2 [2]): 7.2 | Foci/dish (C3H 10T1/2 [3]): 0.16 | Control (C3H 10T1/2 [4]): 84% | Foci/dish (C3H 10T1/2 [5]): 0.16 | Transformed foci, % of MCA-treated control (C3H 10T1/2 [6]): 24% | Control (C3H 10T1/2 [7]): 129% | Control (C3H 10T1/2 [8]): 24% | Control (C3H 10T1/2 [9]): 24% | Foci/dish (C3H 10T1/2 [10]): 0.16

C/C(=C\c1ccc(C(=O)O)cc1)c1ccc2c(c1)C(C)(C)CCC2(C)C
Control (C3H 10T1/2 [1]): 95% and 96% | Communicating cells (C3H 10T1/2 [22]): 21.2 | Foci/dish (C3H 10T1/2 [3]): 0 | Control (C3H 10T1/2 [4]): 80% and 85% | Control (C3H 10T1/2 [24]): 0% | Foci/dish (C3H 10T1/2 [5]): 0 | Transformed foci, % of MCA-treated control (C3H 10T1/2 [6]): 0% | Control (C3H 10T1/2 [7]): 83% and 91% | Control (C3H 10T1/2 [8]): 0% | Control (C3H 10T1/2 [9]): 0% | Communicating cells (C3H 10T1/2 [20]): 18.5 | Foci/dish (C3H 10T1/2 [10]): 0

Cc1cc(/C=C/C=C/C(=C\C(=O)O)C(F)(F)F)c2c(C)ccc(C(C)C)cc1-2
Control (C3H 10T1/2 [1]): 98% | Foci/dish (C3H 10T1/2 [3]): 0.58 | Control (C3H 10T1/2 [4]): 178% | Foci/dish (C3H 10T1/2 [5]): 0.58 | Transformed foci, % of MCA-treated control (C3H 10T1/2 [6]): 88% | Control (C3H 10T1/2 [7]): 156% | Communicating cells (C3H 10T1/2 [23]): 5.6 | Control (C3H 10T1/2 [8]): 88% | Control (C3H 10T1/2 [9]): 88% | Foci/dish (C3H 10T1/2 [10]): 0.58

O=C(O)c1ccc(/C=C/c2ccc3cccccc2-3)cc1
Control (C3H 10T1/2 [1]): 129% | Communicating cells (C3H 10T1/2 [22]): 7.4 | Foci/dish (C3H 10T1/2 [3]): 0.33 | Control (C3H 10T1/2 [4]): 67% | Foci/dish (C3H 10T1/2 [5]): 0.08 | Transformed foci, % of MCA-treated control (C3H 10T1/2 [6]): 12% | Control (C3H 10T1/2 [7]): 147% | Control (C3H 10T1/2 [8]): 50% | Control (C3H 10T1/2 [9]): 50% | Foci/dish (C3H 10T1/2 [10]): 0.33
